Columns and labels:
Format in all cases: functional
MCF7 [1] = assay: Cytotoxicity against hormone-dependent human MCF7 cells at 6 mM after 12 hrs by CCK-8 assay
In short: (§1)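 MCF-7 monolayers grown in DMEM plus FBS and penicillin-streptomycin (37 °C, 5% CO2), plated 5 × 10^4 cells/well 12 h before dosing. Exposure 12 h at the listed concentration. Viability measured by WST-8 (CCK-8) reduction: 10% CCK-8 in serum-free medium, 3 h, absorbance 450 nm. Viability% = 100 × (sample−blank)/(control−blank).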

LoVo [2] = assay: Cytotoxicity against hormone-independent human LoVo cells at 8 mM after 12 hrs by CCK-8 assay
In short: (§2)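 For LoVo colorectal adenocarcinoma cells, cultured in DMEM supplemented with FBS and penicillin-streptomycin (37 °C, 5% CO2), 2.5 × 10^4 cells/well were plated 12 h ahead, then treated 12 h. Read-out: CCK-8 (10% in serum-free medium, 3 h), absorbance 450 nm. Percent viability = 100 × (S−B)/(K−B) using blank and control wells.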

MCF7 [3] = assay: Cytotoxicity against hormone-dependent human MCF7 cells at 2 mM after 12 hrs by CCK-8 assay; in short: as §1
HeLa [4] = assay: Cytotoxicity against hormone-dependent human HeLa cells at 8 mM after 12 hrs by CCK-8 assay
In short: (§3)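 HeLa cells (adherent) in F-12K medium with fetal bovine serum and penicillin-streptomycin, 37 °C, 5% CO2. Seeded at 1 × 10^4 cells/well and allowed to form a monolayer for 12 h. Treated 12 h at the stated concentration. Medium then replaced with serum-free medium containing 10% CCK-8 for 3 h. OD read at 450 nm. Viability% = 100 × (S−B)/(K−B) against blank and untreated control.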

K562 [5] = assay: Cytotoxicity against human K562 cells at 4 mM after 12 hrs by CCK-8 assay
In short: (§4)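 Suspension K562 cells maintained in RPMI 1640 with FBS and penicillin-streptomycin at 37 °C, 5% CO2. Seeded at 2 × 10^4 cells/well and exposed 12 h at the given concentration. Then incubated 3 h with 10% CCK-8 in serum-free medium. OD 450 nm. Viability% = 100 × (S−B)/(K−B) versus blank and untreated control.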

LoVo [6] = assay: Cytotoxicity against hormone-independent human LoVo cells at 6 mM after 12 hrs by CCK-8 assay; in short: as §2
K562 [7] = assay: Cytotoxicity against human K562 cells at 6 mM after 12 hrs by CCK-8 assay; in short: as §4
K562 [8] = assay: Cytotoxicity against human K562 cells at 8 mM after 12 hrs by CCK-8 assay; in short: as §4
A549 [9] = assay: Cytotoxicity against hormone-independent human A549 cells at 8 mM after 12 hrs by CCK-8 assay
In short: (§5)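 A549 adherent cells in DMEM with FBS and penicillin-streptomycin at 37 °C, 5% CO2. Seeded at 1 × 10^4 cells/well and attached for 12 h. Compound applied for 12 h, followed by 3 h in serum-free medium with 10% CCK-8. OD at 450 nm. Viability expressed as 100 × (S−B)/(K−B) relative to untreated cells.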

A549 [10] = assay: Cytotoxicity against hormone-independent human A549 cells at 6 mM after 12 hrs by CCK-8 assay; in short: as §5
K562 [11] = assay: Cytotoxicity against human K562 cells at 2 mM after 12 hrs by CCK-8 assay; in short: as §4
MCF7 [12] = assay: Cytotoxicity against hormone-dependent human MCF7 cells at 4 mM after 12 hrs by CCK-8 assay; in short: as §1
HeLa [13] = assay: Cytotoxicity against hormone-dependent human HeLa cells at 6 mM after 12 hrs by CCK-8 assay; in short: as §3
MCF7 [14] = assay: Cytotoxicity against hormone-dependent human MCF7 cells at 8 mM after 12 hrs by CCK-8 assay; in short: as §1
LoVo [15] = assay: Cytotoxicity against hormone-independent human LoVo cells at 4 mM after 12 hrs by CCK-8 assay; in short: as §2
A549 [16] = assay: Cytotoxicity against hormone-independent human A549 cells at 4 mM after 12 hrs by CCK-8 assay; in short: as §5
HeLa [17] = assay: Cytotoxicity against hormone-dependent human HeLa cells at 2 mM after 12 hrs by CCK-8 assay; in short: as §3
LoVo [18] = assay: Cytotoxicity against hormone-independent human LoVo cells at 2 mM after 12 hrs by CCK-8 assay; in short: as §2
HeLa [19] = assay: Cytotoxicity against hormone-dependent human HeLa cells at 4 mM after 12 hrs by CCK-8 assay; in short: as §3
A549 [20] = assay: Cytotoxicity against hormone-independent human A549 cells at 2 mM after 12 hrs by CCK-8 assay; in short: as §5

Row | SMILES | Activity (MCF7 [1]) [%] | Activity (LoVo [2]) [%] | Activity (MCF7 [3]) [%] | Activity (HeLa [4]) [%] | Activity (K562 [5]) [%] | Activity (LoVo [6]) [%] | Activity (K562 [7]) [%] | Activity (K562 [8]) [%] | Activity (A549 [9]) [%] | Activity (A549 [10]) [%] | Activity (K562 [11]) [%] | Activity (MCF7 [12]) [%] | Activity (HeLa [13]) [%] | Activity (MCF7 [14]) [%] | Activity (LoVo [15]) [%] | Activity (A549 [16]) [%] | Activity (HeLa [17]) [%] | Activity (LoVo [18]) [%] | Activity (HeLa [19]) [%] | Activity (A549 [20]) [%]
1 | O[C@@H]1[C@@H](O)[C@H](O)[C@]2(CO2)[C@@H](O)[C@H]1O | 53 | 24 | 22 | 7 | 20 | 5 | 26 | 36 | 26 | 20 | 6 | 46 | 2 | 66 |  |  |  |  |  | 
2 | OC[C@H]1SC(O)[C@H](O)[C@@H](O)[C@@H]1O (stereo not given in full) | 40 | 88 | 17 | 98 | 45 | 85 | 94 | 98 | 97 | 96 | 6 | 25 | 99 | 49 | 54 | 96 | 70 | 28 | 90 | 79
3 | OC[C@@]12CO[C@H](O1)[C@H](O)[C@@H](O)[C@H]2O | 5 | 12 | 6 | 3 |  | 13 |  |  | 7 | 5 |  | 2 |  | 3 | 7 | 4 | 4 | 9 | 4 | 23
4 | OCC1(O)SC[C@@H](O)C(O)C1O (single isomer, unassigned) | 3 | 42 | 3 | 51 |  | 32 |  |  | 55 | 46 |  | 7 | 48 | 2 | 25 | 44 | 28 | 28 | 30 | 44
